Hits are enriched below; roughly 9.6% of the tested compounds scored in any of these assays.
L major viab: inhibitors of Leishmania major promastigote growth; Leishmania major promastigotes, resazurin fluorescence viability; inhibition, % at 10 µM; 9% of 200,000 active; in the data active means inhibition above about 50%;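 further: promastigotes grown with compound for 44 hours at 28 °C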
bCat KO growth: beta-catenin-lacking colon tumor cell growth suppression. HCT116 beta-catenin knockout viability, CellTiter-Glo, 60 h; stronger effect = lower value. viability, % at 10 µM. 1.5% of 140,000 active;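 active means viability at or under a set limit, the compound median less 4 SD, cut at about 6% in these data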;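 further: 0% = Hyamine 1622 control at 20 µM and 100% = untreated cell control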
HCT116 PTEN-null: suppresses growth of cells with PTEN deletion | 1.2% of 140,000 active | viability, % at 10 µM | HCT116 PTEN-null viability, CellTiter-Glo, 60 h; stronger effect = lower value;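 active means viability at or below a set limit, 4 SD under the median of all tested compounds, cut at about 3.7% in these data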;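 further: PTEN knockout HCT116 line with beta catenin targeted HCT116 as companion control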
TNAP inh noacc: blocks human TNAP activity with no phosphate acceptor present; purified TNAP, CDP-star luminescence, 30 min; inhibition, % at 20 µM; 0.26% of 200,000 active; AID 1012;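 active means tissue-nonspecific alkaline phosphatase inhibition above about 50% at 20 µM in the single-dose screen, limit read from the data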;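 further: 0% = DMSO negative control and 100% = EDTA positive control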
Target sequence (P05186 whole entry, looked up): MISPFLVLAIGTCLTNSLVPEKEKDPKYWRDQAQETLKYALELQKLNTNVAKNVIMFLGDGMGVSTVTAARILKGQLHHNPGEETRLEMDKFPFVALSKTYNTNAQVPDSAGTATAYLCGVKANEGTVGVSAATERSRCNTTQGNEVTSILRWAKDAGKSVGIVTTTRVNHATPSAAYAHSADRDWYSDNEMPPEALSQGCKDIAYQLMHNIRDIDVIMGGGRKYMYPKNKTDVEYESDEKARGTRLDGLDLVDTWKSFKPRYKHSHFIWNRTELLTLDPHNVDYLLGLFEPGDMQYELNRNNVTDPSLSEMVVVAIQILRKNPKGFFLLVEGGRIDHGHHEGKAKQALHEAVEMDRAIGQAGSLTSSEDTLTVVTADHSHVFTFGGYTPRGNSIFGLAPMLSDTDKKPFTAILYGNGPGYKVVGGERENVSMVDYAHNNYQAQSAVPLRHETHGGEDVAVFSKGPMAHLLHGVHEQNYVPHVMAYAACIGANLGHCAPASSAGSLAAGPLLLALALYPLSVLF
TNAP act hiacc: increases human TNAP activity under high phosphate acceptor concentration; purified TNAP, CDP-star luminescence, 1 M DEA, 30 min; stronger effect = higher value; 0 = EDTA background, 1 = DMSO-only activity; activation factor at 20 µM; 200,000 tested, under 10 active;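 active means activation factor at least 2 at 20 µM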
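system = human TNAP | amount = enzyme diluted 1/800 final | reagent = 100 µM CDP-star substrate | signal = luminescent substrate turnover signal | dosing = one dose, 20 µM | benchmarks = EDTA negative control, DMSO positive control | measure = activation factor | timing = 30 min reaction, room temperature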
TNAP inh hiacc: TNAP (human) inhibition, high acceptor | purified TNAP, CDP-star luminescence, 1 M DEA | inhibition, % at 20 µM | 0.03% of 200,000 active;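 active means over 50% inhibition of tissue-nonspecific alkaline phosphatase at 20 µM in the single-dose screen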;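 further: plate controls were DMSO wells for no effect and EDTA-quenched wells as full inhibition for full effect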
* = called active by the depositor; · = no result given.

SMILES	L major viab	bCat KO growth	HCT116 PTEN-null	TNAP inh noacc	TNAP act hiacc	TNAP inh hiacc
CC1CC(OC(=O)c2ccccc2)CC(C)N1C (stereo not drawn)	-3	97	100	-6	1	0
CCN1C(=O)CC(c2cccnc2)=Nc2ccccc21	-1	·	·	-8	1	-3
CNc1cc(N2CCNCC2)ccc1[N+](=O)[O-]	6	·	·	12	0.9	11
c1ccc(CCNCc2ccccc2)cc1	12	95	99	-10	1	0
Cc1cccc(NP(=O)(Oc2ccccc2F)Oc2ccccc2F)c1	57*	72	70	-12	1	-3
COc1ccc(C(C)=O)cc1CC(C(=O)c1ccccc1)N(C)C (stereo not drawn)	-3	89	81	-6	1	-4
Cc1ccc(Cn2nnnc2CN2CCC(n3nnc4cc(C(F)(F)F)ccc43)CC2)cc1	53*	47	43	-6	1.1	-6
CCOC(=O)C1CCN(/C=C2/C(=O)NC(=S)N(c3ccccc3F)C2=O)CC1	55*	·	·	-5	1	-3
C=CCN1C(=O)NC(=O)/C(=C/c2cnc(SC)nc2)C1=O	-6	93	99	-8	1	-1
C#CCN1CCN(c2cccc(C(F)(F)F)c2)CC1	2	·	·	-13	1	-5
CCOc1cccc(OCC)c2c(C)[n+](CC3CCCO3)c(C)c1-2 (stereo not drawn)	93*	96	108	9	1	2
COc1cc2c(cc1OC)-c1c3c(cc4c1[C@@H](C2)N(C)CC4)OCO3	97*	19	18	-9	1	0
Cc1ncc(CN2CCCC(C(=O)c3ccc(C(C)(C)C)cc3)C2)s1 (stereo not drawn)	91*	·	·	-8	1	-5
Cc1cc(C)cc(-n2c(C)cc(/C=C3\C(=O)NC(=O)N(C)C3=O)c2C)c1	1	103	102	-15	1	3
O=C1NC(=O)N(c2ccccc2F)C(=O)/C1=C/c1ccc(Sc2nc3ccccc3[nH]2)o1	-4	77	82	27	0.9	9
COc1ccc(CCNCc2ccc(SC)cc2)cc1	63*	94	89	-6	1.1	-5
COc1ccc(CCNCc2ccc(F)cc2)cc1OC	50*	100	102	-8	1	-3
COC(=O)C1=Nc2ccccc2/C1=C\c1c(O)n(-c2ccc(Br)cc2)c(=O)[nH]c1=O	67*	94	86	36	1	0
O=c1c2ccccc2nc(/C=C/c2ccc(O)cc2)n1-c1cccc(O)c1	-2	·	·	9	0.9	13
O=C(CCN1CCOCC1)NCC(=O)Nc1ccc(Br)cc1C(=O)c1ccccc1	-3	90	89	1	1	-4
CN1C(=O)N(C)C(=O)C2(Cc3c(nc4ccccn4c3=O)N3CCc4ccccc4C32)C1=O (stereo not drawn)	70*	96	94	-5	1	-3
FC(F)(F)c1cccc(-n2nnnc2C2(N3CCOCC3)CCCCC2)c1	84*	55	59	-13	1	-3
N#CCCn1cc(C(=O)Nc2ccccc2Cl)c(-c2ccc([N+](=O)[O-])cc2)n1	10	79	73	-4	1	-4
Cc1nn(Cc2ccc(Cl)cc2Cl)c(Cl)c1C(=O)O	-8	·	·	-13	1	-2
Nc1c(C(=O)NCc2ccco2)c2nc3ccccc3nc2n1CCN1CCOCC1	7	52	34	10	1	0
SMILES	L major viab	bCat KO growth	HCT116 PTEN-null	TNAP inh noacc	TNAP act hiacc	TNAP inh hiacc
CC(c1ccccc1F)n1cc(C(=O)Nc2ccc3nc[nH]c3c2)nn1 (stereo not drawn)	72*	82	74	-18	1.1	-6
CC(C)(C)C(=O)NC1CCSC1=O (stereo not drawn)	-1	·	·	-10	1	-3
CCN1C(=O)/C(=C/c2ccc(N(CC)CC)cc2OC)C(=O)NC1=S	99*	·	·	26	1	4
CCN(CC)c1ccc(/C=C/[N+](=O)[O-])cc1	69*	·	·	40	0.7	33
Cc1nn(Cc2ccccc2)c(C)c1C=C1C(=O)NC(=O)NC1=O	58*	95	99	-6	1	-1
Cn1c(O)c(/C=N/c2ncccn2)c(=O)n(C)c1=O	78*	97	98	-7	1.1	-6
N=c1c2c(n(Cc3ccc(Cl)cc3Cl)c3c1CCC3)CCCC2	100*	8	12	-8	1	-4
CC(C)COP(=O)(OCC(C)C)C(O)c1cccnc1 (stereo not drawn)	15	97	98	-3	1	-5
CC(C(=O)c1ccccc1)N1C(=O)c2ccccc2C1=O (stereo not drawn)	75*	97	106	-13	1	-2
COCCCNC(=O)c1c(NC(=O)c2ccccc2)n(Cc2ccccc2)c2nc3ccccc3nc12	8	·	·	·	·	·
Cc1ccc(N/N=C/c2c(O)n(-c3ccccc3)c(=O)[nH]c2=O)cc1	92*	·	·	-8	1	-2
Cc1nc2sccc2c(=O)n1-c1ccccc1Cl	0	86	88	2	0.9	6
Clc1ccc(COC(Cn2ccnc2)c2ccc(Cl)cc2Cl)c(Cl)c1 (stereo not drawn)	99*	35	40	-276	1.3	-27
Cc1ccc(/C=C2\C(=O)NC(=S)N(c3ccccc3F)C2=O)s1	101*	7	5	33	1	4
CCN(CC)CCCNC(=O)c1c(O)c2ccccc2n(Cc2ccccc2)c1=O	100*	39	47	-5	1	-2
CCOc1ccc(-c2cc(C)[n+](CCO)c(-c3ccc(OCC)cc3)c2)cc1	99*	·	·	-2	1	3
COC(=O)c1c(C)[nH]c(C(=O)C(Cc2ccccc2)N(C)C)c1C (stereo not drawn)	100*	105	109	-6	1	-4
Clc1ccc(C(c2ccccc2)c2ncc[nH]2)cc1 (stereo not drawn)	14	84	84	-18	1	-4
COc1ccc(C2NCCc3[nH]cnc32)cc1 (stereo not drawn)	-6	·	·	1	1	-1
COC(=O)c1c(C)n(Cc2ccccc2)c2ccc(O)cc12	5	·	·	-3	1	-1
CC1CC(OP(O)(=S)c2ccc(N(C)C)cc2NC(=O)c2cccs2)CC(C)(C)C1 (stereo not drawn)	-7	·	·	-11	1	-4
Cn1c(CN2CCN(C(=O)COc3ccccc3)CC2)nc2cc([N+](=O)[O-])ccc21	3	84	85	-11	1	-2
CC(=O)OC(C)(C)/C=C/C(=O)[C@](C)(O)[C@H]1[C@H](O)C[C@@]2(C)[C@@H]3CC=C4[C@H](C[C@H](O)C(=O)C4(C)C)[C@]3(C)C(=O)C[C@]12C	52*	2.4*	1.9*	-2	1	-3
CN1C(=O)N(C)C(=O)C2(Cc3cc([N+](=O)[O-])ccc3N(C)C2c2ccccc2)C1=O (stereo not drawn)	5	83	84	9	0.9	12

Source: PubChem BioAssay
